{
  "source": "ChEMBL document CHEMBL4414599",
  "about": "“Selective Phenylimidazole-Based Inhibitors of the Mycobacterium tuberculosis Proteasome” (J Med Chem, 2019)",
  "key": {"[1]": {"test": "(§1) Inhibition of Mycobacterium tuberculosis 20S open gate mutant using Suc-LLVY-AMC as substrate and measured every 30 secs for 30 mins by microtiter plate assay", "how_it_was_run": "(§2)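 Mtb20S open-gate form, expressed and purified in-house, 8 nM in the enzyme solution. Buffer: 20 mM HEPES pH 7.5, 0.5 mM EDTA, 0.1 mg/mL BSA. Suc-LLVY-AMC at 100 µM final. Run at 25 °C with a three-fold inhibitor dilution series, DMSO under 0.5% final. Fluorescence 340/460 nm read every 30 s for 30 min. Rates fitted against log inhibitor concentration to give IC50; triplicate wells.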"}, "[2]": {"tested_on": "Mycobacterium tuberculosis", "test": "as §1", "how_it_was_run": "as §2"}, "[3]": {"tested_on": "human 20S proteasome subunit beta-5i versus Mycobacterium tuberculosis 20S open gate mutant", "test": "Selectivity index, ratio of IC50 for human 20S proteasome subunit beta-5i to IC50 for Mycobacterium tuberculosis 20S open gate mutant", "assay_type": "toxicity", "details": "read-out: Ratio IC50"}, "[4]": {"tested_on": "human 20S proteasome subunit beta-5c versus Mycobacterium tuberculosis 20S open gate mutant", "test": "Selectivity index, ratio of IC50 for human 20S proteasome subunit beta-5c to IC50 for Mycobacterium tuberculosis 20S open gate mutant", "assay_type": "toxicity", "details": "read-out: Ratio IC50"}},
  "data": [
    {"smiles": "COc1ccccc1CNC(=O)[C@H](C)NC(=O)[C@H](CC(=O)N1CCC[C@@H]1c1ccccc1)NC(=O)c1cc(C)on1", "values": [
      {"measurement": "IC50", "setting": "[1]", "value": 65, "unit": "nM"},
      {"measurement": "inhibition", "setting": "[2]", "value": "Dose-dependent effect"},
      {"measurement": "selectivity ratio", "setting": "[3]", "value": "> 1500"},
      {"measurement": "selectivity ratio", "setting": "[4]", "value": "> 1500"}
    ]},
    {"smiles": "CC[C@@H]1CCCCN1C(=O)C[C@H](NC(=O)CCC(C)C)C(=O)N[C@@H](C)c1ncc(-c2ccc(F)cc2F)[nH]1", "values": [
      {"measurement": "IC50", "setting": "[1]", "value": 30, "unit": "nM"}
    ]},
    {"smiles": "Cc1cc(C(=O)N[C@@H](CC(=O)N2CCC[C@@H]2c2ccccc2)C(=O)N[C@@H](C)c2ncc(-c3ccccc3)[nH]2)no1", "values": [
      {"measurement": "IC50", "setting": "[1]", "value": 25, "unit": "nM"},
      {"measurement": "selectivity ratio", "setting": "[3]", "value": "> 4000"},
      {"measurement": "selectivity ratio", "setting": "[4]", "value": "> 4000"}
    ]},
    {"smiles": "Cc1cc(C(=O)N[C@@H](CC(=O)N2CCCC[C@@H]2C)C(=O)N[C@@H](C)c2ncc(-c3ccccc3)[nH]2)no1", "values": [
      {"measurement": "IC50", "setting": "[1]", "value": 470, "unit": "nM"}
    ]},
    {"smiles": "Cc1cc(C(=O)N[C@@H](CC(=O)N2CCC[C@@H]2c2ccccc2)C(=O)N[C@@H](C)c2ncc(-c3ccc(F)cc3F)[nH]2)no1", "values": [
      {"measurement": "IC50", "setting": "[1]", "value": 13, "unit": "nM"},
      {"measurement": "selectivity ratio", "setting": "[3]", "value": "> 7700"},
      {"measurement": "selectivity ratio", "setting": "[4]", "value": "> 7700"}
    ]},
    {"smiles": "Cc1cc(C(=O)N[C@@H](CC(=O)N2CCC[C@@H]2c2ccccc2)C(=O)N[C@@H](C)C(=O)NCc2c(F)cccc2F)no1", "values": [
      {"measurement": "IC50", "setting": "[1]", "value": 7, "unit": "nM"},
      {"measurement": "inhibition", "setting": "[2]", "value": "Dose-dependent effect"},
      {"measurement": "selectivity ratio", "setting": "[3]", "value": 2870},
      {"measurement": "selectivity ratio", "setting": "[4]", "value": "> 14300"}
    ]},
    {"smiles": "Cc1cc(C(=O)N[C@@H](CC(=O)N2CCC[C@@H]2c2ccccc2)C(=O)N[C@@H](C)C(=O)NCc2ccc(F)cc2F)no1", "values": [
      {"measurement": "IC50", "setting": "[1]", "value": 3, "unit": "nM"},
      {"measurement": "inhibition", "setting": "[2]", "value": "Dose-dependent effect"},
      {"measurement": "selectivity ratio", "setting": "[3]", "value": 2630},
      {"measurement": "selectivity ratio", "setting": "[4]", "value": "> 33300"}
    ]},
    {"smiles": "Cc1cc(C(=O)N[C@@H](CC(=O)N2CCCC[C@@H]2C)C(=O)N[C@@H](C)C(=O)NCc2ccc(F)cc2F)no1", "values": [
      {"measurement": "IC50", "setting": "[1]", "value": 7, "unit": "nM"},
      {"measurement": "inhibition", "setting": "[2]", "value": "Dose-dependent effect"},
      {"measurement": "selectivity ratio", "setting": "[3]", "value": 3.7},
      {"measurement": "selectivity ratio", "setting": "[4]", "value": 202}
    ]},
    {"smiles": "Cc1cc(C(=O)N[C@@H](CC(=O)N2CCC[C@@H]2c2ccccc2)C(=O)N[C@@H](C)c2ncc(-c3ccccc3F)[nH]2)no1", "values": [
      {"measurement": "IC50", "setting": "[1]", "value": 8, "unit": "nM"},
      {"measurement": "selectivity ratio", "setting": "[3]", "value": "> 12500"},
      {"measurement": "selectivity ratio", "setting": "[4]", "value": "> 12500"}
    ]}
  ]
}
